# According to PubChem BioAssay:
# The source made the active and inactive calls.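 How the source made its calls, unless noted: active means viability at or below 30% in both replicate assays; inconclusive means viability at or below 30% in just one of the two assays; inactive means the rest.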
# Assays:
# [1] = Her2 expression decrease, cell viability multiplex – SKBR3 breast tumor cells, AlphaScreen, ATP viability, primary screen (AID 461;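 active means Her2 level under about 52% in both replicate screens, with viability over 70% of control, limit read from the data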;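 on Her2 level: lower value means less Her2 protein in the cells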;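 on viability: percent of carrier control wells set as 100% viability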); details: SKBR3 Her2 protein level, 18-24 h, measured here: SKBR3 viability, ATP luminescence, at 10 µM
# [2] = biological target: Receptor tyrosine-protein kinase erbB-2 (Homo sapiens) (UniProt P04626); test: as above; details: 18-24 h, at 10 µM, stronger effect = lower value
# [3] = reduced viability of SK-BR-3 breast cancer cells – cell-based, 24 h, human, pilot screen (AID 572;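 active means viability at or below 10% of carrier control in both of two separate runs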;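 further: compound exposure lasted between 18 and 24 h rather than exactly 24 h; 100% = carrier-treated control wells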); details: SK-BR-3 viability, CellTiter-Glo luminescence, at 10 µM, stronger effect = lower value
# [4] = HUVEC growth inhibition – cell-based, human, primary screen (AID 575); details: HUVEC proliferation, CellTiter-Glo luminescence, 72 h; at 10 µM; stronger effect = lower value;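 further: 100% = median of untreated cell wells with 0.1% DMSO on each plate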
# Outline: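 Test system: primary human umbilical vein endothelial cells; medium: endothelial basal medium with 2% FBS plus growth supplements; dosing: 10 µM compound only; times: 72 h treatment at 37 °C; signal: CTG luminescence; read-out: % viability relative to median vehicle-well signal on each plate; control set: vehicle and MePR control wells; plate: 384-well, collagen-coated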
# [5] = H69AR cell proliferation blockers – human, duplicate replicates, primary screen (AID 580;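 active means viability at or under a set limit in both replicates, limit being median viability minus 3 SD, cut at about 48% in these data, passing the limit was not always enough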;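 further: 100% = mean luminescence of untreated wells and 0% = no signal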); details: H69AR lung tumor cells viability, ATP luminescence, 72 h; at 10 µM; stronger effect = lower value
# [6] = MRP1 drug-resistance reversers in H69AR cells – cell-based, doxorubicin co-treatment, pilot screen (AID 601;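 active means viability loss from added drug above about 55%, and viability with drug at most 40%, in both replicates, limit read from the data, passing the limit was not always enough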); details: CellTiter-Glo, 72 h, at 10 µM; for differential viability (reversal): stronger effect = higher value
# [7] = yeast transport mutant growth inhibition pilot in 384-well plates, post-Golgi transport modulator project (AID 636; in the data active means inhibition above about 31%); details: absorbance 615 nm, about 18 h, stronger effect = higher value
# [8] = growth suppression of yeast trafficking mutant, preliminary HTS, modulators of trafficking downstream of Golgi apparatus project, 1536-format plate, OD 615 nm (AID 637; in the data active means inhibition above about 30%); details: yeast transport mutant growth, absorbance 615 nm, 18 h; stronger effect = higher value
# [9] = H69AR cells + 2 uM doxorubicin, measured here: viability with 2 uM doxorubicin, stronger effect = lower value
# [10] = H69AR cells, compound alone cytotoxicity
# Receptor tyrosine-protein kinase erbB-2 (Homo sapiens), sequence (P04626 whole entry, looked up): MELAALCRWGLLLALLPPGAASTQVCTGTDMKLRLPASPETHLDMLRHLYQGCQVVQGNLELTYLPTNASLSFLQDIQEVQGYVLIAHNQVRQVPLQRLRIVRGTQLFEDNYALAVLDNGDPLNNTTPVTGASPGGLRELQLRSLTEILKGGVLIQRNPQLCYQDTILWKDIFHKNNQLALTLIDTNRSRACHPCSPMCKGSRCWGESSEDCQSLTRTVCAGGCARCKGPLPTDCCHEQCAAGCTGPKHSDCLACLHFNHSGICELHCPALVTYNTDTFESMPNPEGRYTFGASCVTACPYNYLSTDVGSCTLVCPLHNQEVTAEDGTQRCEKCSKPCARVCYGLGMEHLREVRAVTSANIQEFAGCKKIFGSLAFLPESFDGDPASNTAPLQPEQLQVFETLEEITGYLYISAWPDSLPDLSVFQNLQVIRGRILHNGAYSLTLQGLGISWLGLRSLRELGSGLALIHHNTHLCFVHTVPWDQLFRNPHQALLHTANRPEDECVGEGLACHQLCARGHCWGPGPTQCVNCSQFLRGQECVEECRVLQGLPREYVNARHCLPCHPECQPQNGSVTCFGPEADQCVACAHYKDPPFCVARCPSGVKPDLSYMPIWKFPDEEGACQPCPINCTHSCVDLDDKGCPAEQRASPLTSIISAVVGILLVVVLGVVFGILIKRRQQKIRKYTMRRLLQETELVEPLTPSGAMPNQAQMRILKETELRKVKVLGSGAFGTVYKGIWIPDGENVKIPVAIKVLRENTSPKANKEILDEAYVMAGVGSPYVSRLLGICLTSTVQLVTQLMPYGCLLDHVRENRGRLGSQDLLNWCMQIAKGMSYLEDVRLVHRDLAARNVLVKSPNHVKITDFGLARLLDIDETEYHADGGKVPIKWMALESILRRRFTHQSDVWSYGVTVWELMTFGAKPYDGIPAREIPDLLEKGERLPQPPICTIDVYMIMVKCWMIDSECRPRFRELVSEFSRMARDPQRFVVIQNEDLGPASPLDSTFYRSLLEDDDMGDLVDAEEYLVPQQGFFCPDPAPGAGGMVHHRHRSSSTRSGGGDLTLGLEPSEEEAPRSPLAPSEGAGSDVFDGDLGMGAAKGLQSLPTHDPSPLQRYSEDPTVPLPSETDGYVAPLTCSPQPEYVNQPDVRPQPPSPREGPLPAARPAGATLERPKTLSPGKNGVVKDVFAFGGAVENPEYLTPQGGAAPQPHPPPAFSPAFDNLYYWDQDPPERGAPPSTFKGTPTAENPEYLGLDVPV
SMILES,viability [1],Her2 level [2],viability [3],viability [4],viability [5],differential viability (reversal) ([6]; H69AR cells + 2 uM doxorubicin),"viability [6, 9]","viability [6, 10]",inhibition [7],inhibition [8]
Cn1cccc1-c1cc(C(=O)O)[nH]n1,129%,110% (inactive),129% (inactive),106% (inactive),93.8% (inactive),-7.12% (inactive),101%,93.8%,-4.61% (inactive),1.64% (inactive)
CCCC1C(C#N)=C(N)Oc2n[nH]c(C(C)(C)C)c21 (stereo not given),106%,99.5% (inactive),106% (inactive),95.1% (inactive),105% (inactive),11% (inactive),94.4%,105%,-6.97% (inactive),-7.58% (inactive)
O=C(c1ccc2c(c1)OCO2)N1CCCN(C(=O)c2ccc3c(c2)OCO3)CC1,89.5%,91% (inactive),89.5% (inactive),110% (inactive),97.9% (inactive),10.7% (inactive),87.2%,97.9%,-1.95% (inactive),-1.97% (inactive)
c1ccc(-c2noc(C34CC5CC(CC(C5)C3)C4)n2)nc1,130%,106% (inactive),130% (inactive),94.8% (inactive),83.4% (inactive),17.3% (inactive),66.2%,83.4%,-4.87% (inactive),2.13% (inactive)
CCOC(=O)CSc1nnc(-c2ccc(S(=O)(=O)N3CCOCC3)cc2)n1-c1ccccc1,93%,83.5% (inactive),93% (inactive),94.4% (inactive),105% (inactive),17.4% (inactive),87.7%,105%,-1.97% (inactive),1.43% (inactive)
COc1cccc(N2CCN(CC(=O)NCc3cccs3)CC2)c1,108%,100% (inactive),108% (inactive),128% (inactive),99% (inactive),6.28% (inactive),92.8%,99%,-3.38% (inactive),-2.17% (inactive)
Cc1ccc(-c2nc(CS(=O)CC(=O)NCCN(CC(C)C)CC(C)C)c(C)o2)cc1 (stereo not given),81%,84.5% (inactive),81% (inactive),86.4% (inactive),103% (inactive),19.8% (inactive),83.6%,103%,-5.2% (inactive),0.97% (inactive)
Cc1ccc(CSC2=NCCN2C(=O)C2CC2)cc1,100%,88% (inactive),100% (inactive),83.3% (inactive),97% (inactive),10.7% (inactive),86.3%,97%,-8.11% (inactive),8.57% (inactive)
CCN(CC)CCCNC(=O)c1nn(-c2ccc(OC)cc2OC)c(=O)c2ccccc12,97%,103% (inactive),97% (inactive),72.3% (inactive),96.1% (inactive),-0.935% (inactive),97%,96.1%,-2.57% (inactive),-7.46% (inactive)
O=C(CCN1C(=O)COc2ccccc21)NCCCN1CCN(c2ccccc2F)CC1,105%,118% (inactive),105% (inactive),90.6% (inactive),84.6% (inactive),5.56% (inactive),79%,84.6%,-3.64% (inactive),-2.5% (inactive)
COc1cccc(OC)c1C(=O)n1nc(C)cc1C,84.5%,87% (inactive),84.5% (inactive),110% (inactive),98.8% (inactive),3.22% (inactive),95.5%,98.8%,1.18% (inactive),4.1% (inactive)
CCC(=O)Nc1ccc2nc(SCC(=O)N3CCCC3)sc2c1,97.5%,100% (inactive),97.5% (inactive),114% (inactive),94.1% (inactive),5.62% (inactive),88.5%,94.1%,2.67% (inactive),38.4% (active)
C=CCn1c(C)cc(C(=O)CSc2nc3ccccc3o2)c1C,108%,72.5% (inactive),108% (inactive),81.2% (inactive),95.6% (inactive),10% (inactive),85.6%,95.6%,-2.84% (inactive),-3.33% (inactive)
CCOC(=O)c1[nH]c(C)c(C(=O)Nc2ccc(C)c(Cl)c2)c1C,94%,88% (inactive),94% (inactive),61.4% (inactive),28.6% (active),-29% (inactive),57.6%,28.6%,-5.53% (inactive),-2.7% (inactive)
CCOC(=O)C1=C(C)N=C2SCCC(=O)N2C1c1cc(Br)ccc1OC (stereo not given),94.5%,91% (inactive),94.5% (inactive),107% (inactive),92% (inactive),1.69% (inactive),90.3%,92%,-7.67% (inactive),0% (inactive)
CSCCC(NC(=O)c1ccco1)C(=O)O (stereo not given),97.5%,110% (inactive),97.5% (inactive),112% (inactive),91.8% (inactive),0.86% (inactive),91%,91.8%,-0.93% (inactive),15% (inactive)
